Experimental data published in ChEMBL document CHEMBL3120104, “Discovery of the first C-nucleoside HCV polymerase inhibitor (GS-6620) with demonstrated antiviral response in HCV infected patients” (J Med Chem, 2014).
Converted amounts (≈) assume the structure as drawn.

Key:
[1] = Cytotoxicity against human HuH7 cells after 3 days by fluorescence assay; type: cell-based; settings: Huh-7 cells
Outline: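 Huh-7 HCV replicon cells were seeded at 2000 cells/well in medium without Geneticin. Compounds were added as ten-point 1:3 DMSO dilutions in quadruplicate (final DMSO 0.44%), with […] as the 100% cytotoxicity control. After 3 days at 37 °C, cells were washed and given 400 nM calcein AM for 30 min at RT, and fluorescence read at ex 490/em 520 nm. Signal was normalized to DMSO and puromycin wells, and CC50 taken from a four-parameter Hill fit.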

[2] = Permeability across basolateral to apical side in human Caco2 cells at 10 uM after 1 to 2 hrs by LC/MS/MS analysis; type: ADME, cell-based; settings: Caco-2, read-out: permeability
Outline: (§1)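 Caco-2 monolayers were grown at least 21 days, and membrane integrity was checked by TEER after buffer equilibration. Test compound was dosed at 10 μM on the apical or basolateral side, in duplicate wells. Receiver samples at 1 and 2 h were precipitated with acetonitrile plus internal standard and run by LC/MS/MS.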

Hepatitis C virus = assay: Antiviral activity against HCV genotype 1b infected in human HuH7 cells assessed as inhibition of viral replication after 3 days by luminescence assay; type: functional, organism-based, Hepacivirus hominis; settings: Huh-7, 72 h
Outline: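 Multiplex replicon assay carrying a renilla luciferase reporter, with stable GT1b, 1a and 2a replicons and chimeric 2b, 3a, 4a, 5a and 6a replicons. 2000 replicon cells/well in medium without Geneticin. Ten-step 1:3 serial dilutions, four replicates, 0.44% DMSO final. Incubated 3 days at 37 °C, 5% CO₂. Luminescence normalised to DMSO wells and to protease-inhibitor (ITMN-191) wells. EC50 from a four-parameter Hill fit.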

[3] = Permeability across apical to basolateral side in human Caco2 cells at 10 uM after 1 to 2 hrs by LC/MS/MS analysis; type: ADME, cell-based; settings: Caco-2, read-out: permeability; outline: as §1
[4] = Metabolic stability in human liver S9 fraction assessed as extraction at 2 uM after 90 mins by LC/MS/MS analysis; type: ADME, subcellular; settings: read-out: Stability
Outline: (§2)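 Compound at 2 μM was incubated with human intestinal or hepatic S9 fraction plus NADPH and UDPGA for 90 min at 37 °C. Time-point samples were quenched in aqueous acetonitrile/methanol with internal standard and analysed by LC/MS/MS. Half-life came from an exponential first-order fit, and hepatic extraction was predicted from half-life using the well-stirred model.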

[5] = Aqueous solubility of the compound in phosphate buffer at pH 7 by reverse-phase UPLC-UV method; type: physicochemical
Outline: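 Excess solid was suspended in pH 7 phosphate buffer at ambient temperature, sonicated, then stirred for at least 2 h. After centrifugation, the supernatant was quantified by reverse-phase UPLC-UV.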

[6] = Lipophilicity, log D of the compound by HPLC/UV method; type: physicochemical
Outline: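 A 10 mM DMSO stock was diluted 1:100 into 1:1 acetonitrile/water, shaken 30 min, and analysed by HPLC/UV on a C18 column with 20 mM ammonium acetate/acetonitrile mobile phase.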

[7] = Half life in human intestinal S9 fraction at 2 uM by LC/MS/MS analysis; type: ADME, Intestine; outline: as §2
Syrian golden hamster [8] = assay: Cmax in golden syrian hamster assessed as liver triphosphate level at 5 mg/kg, po by LC/MS/MS analysis; type: ADME, organism-based, Mesocricetus auratus; set-up: dose 5 mg/kg, route oral; settings: in vivo
Outline: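 Groups of 12 Golden Syrian hamsters were dosed orally at 5 mg-equiv/kg. Vehicle was EtOH/PEG400/water buffered with 50 mM pH 4 citrate at 2.5 mg-equiv/mL. Liver was homogenized in four volumes of ice-cold 0.1% KOH/67 mM EDTA in 70% MeOH containing 0.25 μM Cl-ATP, then centrifuged, dried and reconstituted in 1 mM ammonium phosphate pH 7.0. Triphosphate was measured by LC/MS/MS, with endogenous ATP checked for sample stability.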

[9] = AUC (0 to infinity) in jagular vein cannulated beagle dog at 0.5 mg/kg, iv by LC/MS/MS analysis; type: ADME, organism-based, Canis lupus familiaris; set-up: time infinity, dose 0.5 mg/kg, route intravenous; settings: plasma
Outline: (§3)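 Naive male beagle dogs got a single intravenous infusion of 0.5 mg/kg in EtOH/PEG 400/water 5/20/75, adjusted to pH 4 with HCl. EDTA-K3 blood was collected over 24 h and plasma isolated. Plasma was precipitated with acetonitrile to a final 60%, filtered, dried, reconstituted in 20% acetonitrile and analysed.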

[10] = Oral absorption in beagle dog at 5 mg/kg, po by LC/MS/MS analysis; type: ADME, organism-based, Canis lupus familiaris; set-up: dose 5 mg/kg, route oral; settings: in vivo
Outline: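 Naive male beagle dogs were dosed once, orally at 5 mg/kg in EtOH/PEG 400/50 mM citrate buffer pH 4 (5/40/55), or intravenously at 0.5 mg/kg for reference. Plasma was sampled over 24 h and processed by acetonitrile precipitation. Bioavailability %F = AUC_po × Dose_iv / (AUC_iv × Dose_po).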

Syrian golden hamster [11] = assay: Cmax in golden syrian hamster assessed as liver triphosphate level at 1 mg/kg, iv by LC/MS/MS analysis; type: ADME, organism-based, Mesocricetus auratus; set-up: dose 1 mg/kg, route intravenous; settings: in vivo
Outline: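 Golden Syrian hamsters in groups of 12, dosed iv at 1 mg-equiv/kg in EtOH/PEG400/water adjusted to pH 4 with HCl (0.5 mg-equiv/mL). Liver homogenised in ice-cold 70% MeOH with 0.1% KOH, 67 mM EDTA and 0.25 μM Cl-ATP internal standard, then centrifuged, dried and reconstituted. Triphosphate measured by LC/MS/MS; endogenous ATP checked for sample stability.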

[12] = Oral bioavailability in golden syrian hamster at 5 mg/kg; type: ADME, organism-based, Mesocricetus auratus; settings: in vivo
[13] = AUC (0 to infinity) in portal vein cannulated beagle dog at 0.5 mg/kg, iv by LC/MS/MS analysis; type: ADME, organism-based, Canis lupus familiaris; set-up: time infinity, dose 0.5 mg/kg, route intravenous; settings: plasma; outline: as §3
Hepatocyte = assay: Prodrug coversion in human hepatocytes assessed as triphosphate formation assesed per million cells at 10 uM incubated for 1 hr followed by compound washout by liquid chromatography coupled with mass spectrometry; type: ADME, cell-based; set-up: dose 10 uM
Outline: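 Confluent primary human hepatocytes (0.88 × 10⁶ cells/well, Williams E medium) were exposed to 10 μM compound for 1 h, then to drug-free medium for 23 h. Cells were collected during and after exposure and extracted. Triphosphate was quantified by LC/MS/MS and expressed per million cells.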

[14] = Metabolic stability in serum (unknown origin); type: ADME

C[C@H](NP(=O)(OC[C@H]1O[C@@](C#N)(c2ccc3c(N)ncnn23)[C@](C)(O)[C@@H]1O)Oc1ccccc1)C(=O)OC(C)(C)C (stereo not given in full)
CC50 at 72 h [1]: > 89000 nM | Papp B→A at 10 µM [2]: 31.1 ×10⁻⁶ cm/s | EC50 (Hepatitis C virus): > 89000 nM | Papp A→B at 10 µM [3]: 0.67 ×10⁻⁶ cm/s | hepatic extraction ratio at 1.5 h, 2 µM [4]: 0.84 | solubility [5]: 380 µg/mL (≈ 646 µM) | logD [6]: 2.2 | half-life at 2 µM [7]: > 10.2 h

C[C@H](NP(=O)(OC[C@H]1O[C@@](C#N)(c2ccc3c(N)ncnn23)[C@](C)(O)[C@@H]1O)Oc1ccccc1)C(=O)OCC(C)(C)C (stereo not given in full)
Cmax (Syrian golden hamster [8]): 1440 nM | CC50 at 72 h [1]: 85000 nM | Papp B→A at 10 µM [2]: 29.1 ×10⁻⁶ cm/s | AUC(0-inf) [9]: 0.09 µM·h | Fa [10]: 13% | EC50 (Hepatitis C virus): 180 nM | Cmax (Syrian golden hamster [11]): 5180 nM | Papp A→B at 10 µM [3]: 0.69 ×10⁻⁶ cm/s | bioavailability [12]: 5.6% | hepatic extraction ratio at 1.5 h, 2 µM [4]: 0.94 | AUC(0-inf) [13]: 0.25 µM·h | solubility [5]: 115 µg/mL (≈ 191 µM) | logD [6]: 2.3 | half-life at 2 µM [7]: 1.42 h

CC[C@H](C)OC(=O)[C@H](C)NP(=O)(OC[C@H]1O[C@@](C#N)(c2ccc3c(N)ncnn23)[C@](C)(O)[C@@H]1O)Oc1ccccc1 (stereo not given in full)
Cmax (Syrian golden hamster [8]): 1270 nM | CC50 at 72 h [1]: > 89000 nM | Papp B→A at 10 µM [2]: 17.9 ×10⁻⁶ cm/s | AUC(0-inf) [9]: 0.12 µM·h | Fa [10]: 16% | Drug metabolism (Hepatocyte): Active | EC50 (Hepatitis C virus): 230 nM | Stability [14]: Stable | Papp A→B at 10 µM [3]: 1.47 ×10⁻⁶ cm/s | hepatic extraction ratio at 1.5 h, 2 µM [4]: 0.93 | AUC(0-inf) [13]: 0.8 µM·h | solubility [5]: 200 µg/mL (≈ 340 µM) | logD [6]: 2.1 | half-life at 2 µM [7]: 9.87 h

COC(=O)[C@H](C)NP(=O)(OC[C@H]1O[C@@](C#N)(c2ccc3c(N)ncnn23)[C@](C)(O)[C@@H]1O)Oc1ccccc1 (stereo not given in full)
Cmax (Syrian golden hamster [8]): 290 nM | CC50 at 72 h [1]: > 89000 nM | Papp B→A at 10 µM [2]: 4.64 ×10⁻⁶ cm/s | EC50 (Hepatitis C virus): 1370 nM | Cmax (Syrian golden hamster [11]): 6350 nM | Papp A→B at 10 µM [3]: 0.41 ×10⁻⁶ cm/s | bioavailability [12]: 0.9% | hepatic extraction ratio at 1.5 h, 2 µM [4]: 0.9 | logD [6]: 1.3 | half-life at 2 µM [7]: 3.17 h

CCC(CC)COC(=O)[C@H](C)NP(=O)(OC[C@H]1O[C@@](C#N)(c2ccc3c(N)ncnn23)[C@](C)(O)[C@@H]1O)Oc1ccccc1 (stereo not given in full)
Cmax (Syrian golden hamster [8]): 2260 nM | CC50 at 72 h [1]: 35000 nM | Papp B→A at 10 µM [2]: 7.2 ×10⁻⁶ cm/s | AUC(0-inf) [9]: 0.02 µM·h | Fa [10]: 7.9% | EC50 (Hepatitis C virus): 440 nM | Cmax (Syrian golden hamster [11]): 8330 nM | Papp A→B at 10 µM [3]: 0.36 ×10⁻⁶ cm/s | bioavailability [12]: 5.4% | hepatic extraction ratio at 1.5 h, 2 µM [4]: 0.97 | AUC(0-inf) [13]: 0.21 µM·h | solubility [5]: 1.8 µg/mL (≈ 2.92 µM) | logD [6]: 2.7 | half-life at 2 µM [7]: 1.23 h

CC(C)OC(=O)[C@H](C)NP(=O)(OC[C@H]1O[C@@](C#N)(c2ccc3c(N)ncnn23)[C@]2(C)OC(=O)O[C@H]12)Oc1ccccc1 (stereo not given in full)
Cmax (Syrian golden hamster [8]): 590 nM | CC50 at 72 h [1]: > 89000 nM | Fa [10]: 29% | EC50 (Hepatitis C virus): 1410 nM | Stability [14]: Stable | Cmax (Syrian golden hamster [11]): 1920 nM | logD [6]: 2.6

CC[C@@H](C)OC(=O)[C@H](C)NP(=O)(OC[C@H]1O[C@@](C#N)(c2ccc3c(N)ncnn23)[C@](C)(O)[C@@H]1O)Oc1ccccc1 (stereo not given in full)
Cmax (Syrian golden hamster [8]): 1870 nM | CC50 at 72 h [1]: > 89000 nM | Papp B→A at 10 µM [2]: 37.5 ×10⁻⁶ cm/s | AUC(0-inf) [9]: 0.14 µM·h | Fa [10]: 8.1% | EC50 (Hepatitis C virus): 980 nM | Stability [14]: Stable | Papp A→B at 10 µM [3]: 0.75 ×10⁻⁶ cm/s | hepatic extraction ratio at 1.5 h, 2 µM [4]: 0.94 | AUC(0-inf) [13]: 0.46 µM·h | solubility [5]: 151 µg/mL (≈ 257 µM) | logD [6]: 1.9 | half-life at 2 µM [7]: 7.68 h
